Data as given in publication PMC5482095 (Molecular Medicine Reports, 2017).
Values after ≈ are worked out from the molar mass of the structure shown.

Legend:
BALB/c 3T3 cells = assay: MTT cytotoxicity assay, 3T3 fibroblasts; assay type: cell-based, murine; settings: for IC50: Mus musculus, BALB/c3T3, 240 h, read-out: IC50 3T3
mES-D3 cells = assay: MTT cytotoxicity assay, embryonic stem cells; assay type: cell-based, murine; settings: Mus musculus, Embryonic stem cell, 240 h, read-out: IC50 ES
[1] = tested on: mES-D3 cells and BALB/c-3T3 cells; assay: Classification of embryotoxicity by the ECVAM prediction model; design: species or system murine; settings: prediction model from mean IC50 3T3, IC50 ES and ID50
How it was run: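 Class (non-, weak or strong embryotoxic) comes from the ECVAM linear discriminant prediction model using mean IC50 3T3, IC50 ES and ID50. ID50 setup: 1,000 mES cells per 20 µl hanging drop without LIF for 3 days, then suspension for 2 days, then 100 EBs/well on 0.1% gelatin for 5 days. Compound is present from day 0. On day 10, α/β-MHC expression is measured by RT-PCR against GAPDH, giving the 50%-suppression concentration (mean of three repeats).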

[2] = cited from earlier work
mice = settings: cited from earlier work
[3] = tested on: mouse preimplantation embryos; settings: in vivo; cited from earlier work
[4] = toxicological studies; cited from earlier work

## O=c1[nH]cc(F)c(=O)[nH]1 [5-fluorouracil, reference compound]
BALB/c 3T3 cells
  IC50: 0.244 ± 0.051 µg/mL (≈ 1.88 µM)
mES-D3 cells
  IC50: 0.08 ± 0.016 µg/mL (≈ 0.615 µM)
[1]
  Classification of the embryotoxicity: Strong
  Classification of the embryotoxicity according to the PM (in words): strong embryotoxicity
[2]
  Known in vivo embryotoxic potential: strong embryotoxicity

## CC(C)c1cc2c(c(O)c1O)[C@@]1(C(=O)O)CCCC(C)(C)[C@@H]1CC2 [Carnosic acid]
BALB/c 3T3 cells
  IC50: 26.3 ± 3.86 µg/mL (≈ 79.1 µM)
mES-D3 cells
  IC50: 5.77 ± 1.3 µg/mL (≈ 17.4 µM)
mice
  Oral lethal dose: 7,100 mg/kg of body weight
[1]
  Classification of the embryotoxicity: Weak
  Classification of the embryotoxicity according to the PM (in words): weak embryotoxicity

## CCCCCCCCOC(=O)c1ccccc1C(=O)OCCCCCCCC [Dioctyl phthalate, dioctyl phthalate]
BALB/c 3T3 cells
  IC50: 213 ± 28.2 µg/mL (≈ 547 µM)
mES-D3 cells
  IC50: 124 ± 24.9 µg/mL (≈ 316 µM)
[1]
  Classification of the embryotoxicity: Weak
  Classification of the embryotoxicity according to the PM (in words): weak embryotoxicity

## C=CCc1ccc(O)c(OC)c1 [Eugenol, eugenol]
[3]
  Influence on development of preimplantation embryos: may induce a significantly increased rate of cell death and affect the development of embryo
BALB/c 3T3 cells
  IC50: 9.44 ± 2.85 µg/mL (≈ 57.5 µM)
mES-D3 cells
  IC50: 1.93 ± 0.329 µg/mL (≈ 11.7 µM)
[1]
  Classification of the embryotoxicity: Strong
  Classification of the embryotoxicity according to the PM (in words): strong embryotoxicity

## CC1(C)S[C@@H]2[C@H](NC(=O)Cc3ccccc3)C(=O)N2[C@H]1C(=O)O [Penicillin G, penicillin G, reference compound]
BALB/c 3T3 cells
  IC50: 1160 ± 69.1 µg/mL (≈ 3470 µM)
mES-D3 cells
  IC50: 1570 ± 152 µg/mL (≈ 4690 µM)
[1]
  Classification of the embryotoxicity: None
  Classification of the embryotoxicity according to the PM (in words): non-embryotoxicity

## procyanidin
BALB/c 3T3 cells; BALB/c 3T3 cells, 10 days of culture, MTT, mean ± standard error of the mean of three experiments
  IC50 3T3: 12.100 ± 1.828 µg/mL
[1]
  Classification of the embryotoxicity: None
  Classification of the embryotoxicity according to the PM (in words): non-embryotoxicity
[4]
  Toxicity in vivo: nontoxic and does not cause any detrimental effects in vivo
